For 13 compounds, MIC results are on record in ChEMBL document CHEMBL1153995, “Synthesis and biological evaluation of new enantiomerically pure azole derivatives as inhibitors of Mycobacterium tuberculosis” (2009).

Converted amounts (≈) assume the structure as drawn.

As a reminder, the MIC is the smallest concentration in the dilution series that meets the test's criterion for growth inhibition.

This experiment relates to Mycobacterium tuberculosis. Put plainly: Antimycobacterial activity against Mycobacterium tuberculosis H37Rv ATCC 27294 after 21 to 28 days by two fold agar dilution method. It counts as functional. Summed up: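 Stock kept on Löwenstein-Jensen slants. Twofold agar dilution in Middlebrook 7H11 agar with 10% OADC, compounds at 0.0312–64 µg/mL. Inoculum grown in Middlebrook 7H9 with 10% ADC, suspension at 1.5 × 10⁵ cfu/mL, final 1.5 × 10³ per well. Incubated 21–28 days. MIC read as lowest concentration completely inhibiting visible growth.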
`Clc1ccc(Cn2cc([C@@H](c3ccc(Cl)cc3)n3ccnc3)nn2)cc1` came in with an MIC of 32 µg/mL (≈ 83.3 µM).
The same measure for `Fc1ccc([C@H](c2cn(Cc3ccccc3)nn2)n2ccnc2)cc1`: 64 µg/mL (≈ 192 µM); for `Fc1ccc([C@@H](c2cn(Cc3ccccc3)nn2)n2ccnc2)cc1`: 64 µg/mL (≈ 192 µM); for `Brc1ccc([C@H](c2cn(-c3ccccc3)nn2)n2ccnc2)cc1`: 32 µg/mL (≈ 84.2 µM).
Consider `Brc1ccc([C@@H](c2cn(Cc3ccccc3)nn2)n2ccnc2)cc1`, for which the minimum inhibitory concentration (MIC) came out at 32 µg/mL (≈ 81.2 µM).
The same measure for `Brc1ccc([C@@H](c2cn(-c3ccccc3)nn2)n2ccnc2)cc1`: 32 µg/mL (≈ 84.2 µM); for `Brc1ccc([C@H](c2cn(Cc3ccccc3)nn2)n2ccnc2)cc1`: 16 µg/mL (≈ 40.6 µM).
The same measure for `Clc1ccc(Cn2cc([C@H](c3ccc(Cl)cc3)n3ccnc3)nn2)cc1`: 32 µg/mL (≈ 83.3 µM); for `Fc1ccc([C@@H](c2cn(-c3ccccc3)nn2)n2ccnc2)cc1`: 32 µg/mL (≈ 100 µM).
`Fc1ccc([C@H](c2cn(-c3ccccc3)nn2)n2ccnc2)cc1` yielded an MIC of 32 µg/mL (≈ 100 µM).
The same measure for `Clc1ccccc1C(c1ccccc1)(c1ccccc1)n1ccnc1` [CLOTRIMAZOLE]: 20.4 µg/mL (≈ 59.2 µM).
With `Clc1ccc(COC(Cn2ccnc2)c2ccc(Cl)cc2Cl)cc1` (stereo not drawn) [ECONAZOLE] the figure was 12.5 µg/mL (≈ 32.7 µM); with `NNC(=O)c1ccncc1` [ISONIAZID], 0.2 µg/mL (≈ 1.46 µM).
